Results: ChEMBL document CHEMBL4396941, “Design, synthesis and biological evaluation of benzamide derivatives as novel NTCP inhibitors that induce apoptosis in HepG2 cells” (Bioorg Med Chem Lett, 2019)
Active and inactive are the calls of the source. The rule behind the calls is not given here.

Experiments:
HepG2 [1] = assay: Antiproliferative activity against human HepG2 cells assessed as inhibition of cell growth incubated for 24 hrs by MTT assay; assay type: functional, cell-based; conditions: HepG2, 24 h
Method in brief: (§1)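 HepG2 cells exposed to a range of concentrations for the stated times, then inhibition rate measured by MTT.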

Hepatitis B virus [2] = assay: Antiviral activity against hepatitis B virus infected in human HepG2.2.15 cells assessed as reduction in HBeAg secretion at 5 uM incubated for 9 days by ELISA (reference value: 25.13 +/- 1.93 ng/ml); assay type: functional
Hepatitis B virus [3] = assay: Antiviral activity against hepatitis B virus infected in human HepG2.2.15 cells assessed as HBsAg secretion at 5 uM incubated for 9 days by ELISA (reference value: 8.41+/- 0.54 ng/ml); assay type: functional
[4] = target: T1, Hepatic sodium/bile acid cotransporter (Homo sapiens, UniProt Q14973); assay: Inhibition of human recombinant NTCP expressed in CHO cells assessed as reduction in [3H]taurocholate uptake incubated for 2 mins by scintillation counting method; assay type: cell-based
T1 sequence (Q14973 whole entry): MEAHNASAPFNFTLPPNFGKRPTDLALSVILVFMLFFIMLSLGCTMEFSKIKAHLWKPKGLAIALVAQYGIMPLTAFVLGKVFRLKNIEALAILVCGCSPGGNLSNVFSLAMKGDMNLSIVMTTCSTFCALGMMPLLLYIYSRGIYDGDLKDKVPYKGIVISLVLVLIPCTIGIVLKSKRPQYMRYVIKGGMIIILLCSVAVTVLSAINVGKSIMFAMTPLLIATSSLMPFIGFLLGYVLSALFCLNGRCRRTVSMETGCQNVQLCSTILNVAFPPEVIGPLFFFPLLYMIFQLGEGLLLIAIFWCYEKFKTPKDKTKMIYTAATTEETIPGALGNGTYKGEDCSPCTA

Hepatitis B virus [5] = assay: Antiviral activity against hepatitis B virus infected in human HepG2.2.15 cells assessed as reduction in HBV DNA level incubated for 9 days by real time-PCR analysis; assay type: functional, organism-based
HepG2 [6] = assay: Antiproliferative activity against human HepG2 cells assessed as inhibition of cell growth incubated for 48 hrs by MTT assay; assay type: functional, cell-based; conditions: HepG2, 48 h; method in brief: as §1
HepG2 [7] = assay: Inhibition of NTCP protein expression in human HepG2 cells at 2.5 to 10 uM incubated for 24 hrs by western blot analysis; assay type: functional, cell-based
Method in brief: (§2)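 HepG2 cells treated 24 h at several concentrations; NTCP, PARP, Bax, Bcl-2 and caspase-3 detected by western blot.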

HepG2 [8] = assay: Induction of cell morphological changes in human HepG2 cells assessed as condensed chromatin at 2.5 to 10 uM incubated for 24 hrs by Hoechst 33258 staining based fluorescence microscopy; assay type: functional
Method in brief: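 HepG2 cells treated 24 h at several concentrations, stained with Hoechst 33258, chromatin morphology examined by fluorescence microscopy.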

HepG2 [9] = assay: Induction of apoptosis in human HepG2 cells assessed as early apoptotic cells at 2.5 uM incubated for 24 hrs by annexin -V/propidium iodide staining based flow cytometry (reference value: 2.23%); assay type: functional
HepG2 [10] = assay: Induction of apoptosis in human HepG2 cells assessed as late apoptotic cells at 2.5 uM incubated for 24 hrs by annexin -V/propidium iodide staining based flow cytometry (reference value: 4.72%); assay type: functional
HepG2 [11] = assay: Induction of apoptosis in human HepG2 cells assessed as downregulation of Bcl2 protein expression at 2.5 to 10 uM incubated for 24 hrs by Western blot analysis; assay type: functional, cell-based; method in brief: as §2
HepG2 [12] = assay: Induction of apoptosis in human HepG2 cells assessed as upregulation of Bax protein expression at 2.5 to 10 uM incubated for 24 hrs by Western blot analysis; assay type: functional, cell-based; method in brief: as §2
HepG2 [13] = assay: Induction of apoptosis in human HepG2 cells assessed as early apoptotic cells at 5 uM incubated for 24 hrs by annexin -V/propidium iodide staining based flow cytometry (reference value: 2.23%); assay type: functional
HepG2 [14] = assay: Induction of apoptosis in human HepG2 cells assessed as late apoptotic cells at 10 uM incubated for 24 hrs by annexin -V/propidium iodide staining based flow cytometry (reference value: 4.72%); assay type: functional
HepG2 [15] = assay: Induction of apoptosis in human HepG2 cells assessed as increase in PARP cleavage at 2.5 to 10 uM incubated for 24 hrs by Western blot analysis; assay type: functional, cell-based; method in brief: as §2
HepG2 [16] = assay: Induction of apoptosis in human HepG2 cells assessed as early apoptotic cells at 10 uM incubated for 24 hrs by annexin -V/propidium iodide staining based flow cytometry (reference value: 2.23%); assay type: functional
HepG2 [17] = assay: Induction of apoptosis in human HepG2 cells assessed as increase in caspase-3 cleavage at 2.5 to 10 uM incubated for 24 hrs by Western blot analysis; assay type: functional, cell-based; method in brief: as §2
HepG2 [18] = assay: Antiproliferative activity against human HepG2 cells assessed as inhibition of cell growth incubated for 72 hrs by MTT assay; assay type: functional, cell-based; conditions: HepG2, 72 h; method in brief: as §1
HepG2 [19] = assay: Induction of apoptosis in human HepG2 cells assessed as late apoptotic cells at 5 uM incubated for 24 hrs by annexin -V/propidium iodide staining based flow cytometry (reference value: 4.72%); assay type: functional
[20] = target: T1, Hepatic sodium/bile acid cotransporter; assay: Inhibition of NTCP in human hepatocytes; assay type: cell-based

| Structure (SMILES) | IC50 (HepG2 [1]) [µM] | Activity (Hepatitis B virus [2]) [ng/mL] | Activity (Hepatitis B virus [3]) [ng/mL] | also measured |
| --- | --- | --- | --- | --- |
| C[C@H](Cn1cnc2c(N)ncnc21)OCP(=O)(O)O [TENOFOVIR ANHYDROUS] | – | 5.6 | 1.72 | – |
| CC(C)n1c(/C=C/C(O)CC(O)CC(=O)O)c(-c2ccc(F)cc2)c2ccccc21 (configuration not stated) [FLUVASTATIN] | – | – | – | IC50 [4]: 40 µM |
| N#Cc1ccc(C(=O)NCC(=O)N/N=C/c2ccccc2OCc2ccccc2Cl)cc1 | > 50 | 25.22 | 8.33 | – |
| CCN(CC)c1ccc(/C=N/NC(=O)CNC(=O)c2ccc(C)cc2)c(OCc2ccccc2Cl)c1 | > 50 | 24.55 | 8.37 | – |
| COc1ccc(/C=N/NC(=O)CNC(=O)c2ccc(C#N)cc2)c(OCc2ccccc2Cl)c1 | > 50 | 25.47 | 8.29 | – |
| O=C(CNC(=O)c1cccnc1Cl)N/N=C/c1ccccc1OCc1cc2c(cc1Cl)OCO2 | > 50 | 25.47 | 8.39 | – |
| Cc1ccc(C(=O)NCC(=O)N/N=C/c2ccccc2OCc2ccc(Cl)cc2)cc1 | > 50 | 22.99 | 7.79 | – |
| COc1ccc(COc2ccccc2/C=N/NC(=O)CNC(=O)c2ccc(C)cc2)cc1 | > 50 | 23.04 | 7.66 | – |
| Cc1cc(OCCCS(C)(=O)=O)cc(C)c1-c1cccc(COc2ccc3c(c2)OC[C@H]3CC(=O)O)c1 | – | – | – | IC50 [20]: 2 µM |

Now from value to compound, other results behind:

| IC50 (HepG2 [1]) [µM] | Structure (SMILES) | Activity (Hepatitis B virus [2]) [ng/mL] | Activity (Hepatitis B virus [3]) [ng/mL] | also measured |
| --- | --- | --- | --- | --- |
| 24.9 | O=C(CNC(=O)c1ccc(F)cc1)N/N=C/c1ccccc1OCc1ccccc1Cl | 14.53 | 5.03 | – |
| 26.4 | O=C(COc1ccc(Cl)cc1)NCc1ccc(CNC(=O)COc2ccc(Cl)cc2)cc1 | – | – | – |
| > 50 | Cc1ccc(C(=O)NCC(=O)N/N=C/c2ccccc2OCc2ccc(C#N)cc2)cc1 | 25.25 | 8.25 | – |
| > 50 | O=C(CNC(=O)c1ccc(-c2ccccc2)cc1)N/N=C/c1ccccc1OCc1cc2c(cc1Cl)OCO2 | 24.07 | 7.72 | – |
| 53.2 | Cc1cc(C)cc(OCC(=O)NCCNC(=O)COc2cc(C)cc(C)c2)c1 | – | – | – |
| 13.4 | Cc1ccc(C(=O)NCC(=O)N/N=C/c2ccccc2OCc2ccccc2Cl)cc1 | 15.01 | 3.95 | – |
| 23.4 | Cc1cccc(CSCCNC(=O)CN(c2cccc(C(F)(F)F)c2)S(C)(=O)=O)c1 | – | – | – |
| 4.7 | O=C(CNC(=O)c1cccnc1Cl)N/N=C/c1ccc(OCc2ccccc2Cl)cc1 | 7.36 | 2.48 | inhibition (Hepatitis B virus [5]): Active |
| 10.1 | O=C(CNC(=O)c1cccnc1)N/N=C/c1ccc(OCc2cc3c(cc2Cl)OCO3)cc1 | 11.45 | 3.71 | – |
| 2.8 | Cc1ccc(C(=O)NCC(=O)N/N=C/c2ccccc2OCc2cc3c(cc2Cl)OCO3)cc1 | 7.43 | 1.93 | IC50 (HepG2 [6]): 1.2 µM; inhibition (HepG2 [7]): Active; Activity (HepG2 [8]): Active; Activity (HepG2 [9]): 4.73%; inhibition (Hepatitis B virus [5]): Active; Activity (HepG2 [10]): 15.33%; Activity (HepG2 [11]): Active; Activity (HepG2 [12]): Active; Activity (HepG2 [13]): 5.39%; Activity (HepG2 [14]): 30.48%; Activity (HepG2 [15]): Active; Activity (HepG2 [16]): 5.99%; Activity (HepG2 [17]): Active; IC50 (HepG2 [18]): 0.9 µM; Activity (HepG2 [19]): 21.66% |
